# Assay results as given in ChEMBL document CHEMBL5154634, “A Modular Synthetic Route Involving N-Aryl-2-nitrosoaniline Intermediates Leads to a New Series of 3-Substituted Halogenated Phenazine Antibacterial Agents” (J Med Chem, 2021).
# The source made the active and inactive calls. The rule behind the calls is not given here.
# Key:
# Staphylococcus aureus [1] = assay: Antibacterial activity against methicillin-resistant Staphylococcus aureus BAA-1707 assessed as bacterial growth inhibition incubated for 16 hrs by broth microdilution susceptibility test; assay type: functional
# Summary of the method: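 CLSI broth microdilution with 11 twofold dilutions (0.05–50 μM). About 10^5 cells per well from a log-phase culture. DMSO vehicle up to 0.5% v/v. At least three independent experiments.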
# Enterococcus faecium = assay: Antibacterial activity against vancomycin-resistant Enterococcus faecium ATCC 700221 assessed as bacterial growth inhibition incubated for 16 hrs by broth microdilution susceptibility test; assay type: functional
# Summary of the method: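 CLSI broth microdilution with 11 twofold dilutions (0.05–50 μM). Medium was LB for the staphylococci and BHI for VRE 700221. About 10^5 cells per well from a log-phase culture. […] DMSO vehicle up to 0.5% v/v. At least three independent experiments.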
# [2] = system: Mycobacterium tuberculosis; assay: Antibacterial activity against Mycobacterium tuberculosis H37Ra ATCC 25177 assessed as bacterial growth inhibition incubated for 7 days by absorbance based analysis; assay type: functional; conditions: H37Ra ATCC 25177, 168 h, time 7 day
# Summary of the method: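 H37Ra grown 2 weeks in Middlebrook 7H9, then diluted to OD600 0.01. Compounds added in twofold dilutions, final 0.024–50 μM, with 0.5% DMSO and streptomycin as positive control. Incubated 7 days at 37 °C. MIC is the lowest concentration with no growth, with OD600 recorded. At least three independent experiments.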
# Streptococcus pneumoniae = assay: Antibacterial activity against Streptococcus pneumoniae ATCC 6303 assessed as bacterial growth inhibition incubated for 16 to 20 hrs by turbidity based analysis; assay type: functional; conditions: time 16-20 hrs
# HeLa = assay: Cytotoxicity against human HeLa cells assessed as reduction in cell viability incubated for 24 hrs by LDH release assay; assay type: toxicity, cell-based
# Summary of the method: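 HeLa cells in DMEM with 10% FBS, treated at 70–80% confluence with 25, 50 and 100 μM for 24 h. LDH in supernatant measured by 30 min reaction at room temperature, then stop solution and absorbance at 490 nm. Controls: 2% Triton X-100 (maximum), medium only, DMSO vehicle. Three independent experiments.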
# J774 = assay: Cytotoxicity against mouse J774 cells assessed as reduction in cell viability […] by Alamar blue assay; assay type: toxicity, cell-based
# HEK293 = assay: Cytotoxicity against human HEK293 cells assessed as reduction in cell viability incubated for 72 hrs by MTT assay; assay type: toxicity, cell-based
# Summary of the method: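 HEK-293 cells in DMEM with 10% FBS, 10⁴ cells/well, seeded overnight. Exposed to 0–200 μM (twofold steps, n = 6) for 72 h at 37 °C. MTT 5 mg/mL added for 4 h, formazan dissolved in DMSO, OD read at 570 nm. Inhibition % = (1 − test/untreated OD) × 100.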
# Staphylococcus aureus [3] = assay: Antibiofilm activity against methicillin-resistant Staphylococcus aureus BAA-1707 biofilms assessed as reduction of viable biofilm cells at MBEC measured by CBD assay; assay type: functional
# Summary of the method: (§1)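 After the Calgary biofilm device assay, treated and untreated pegs were removed, sonicated 30 min in PBS and plated for CFU per peg. Log10 reduction of viable biofilm cells at the MBEC determined by comparison with untreated pegs. At least three independent experiments.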
# [4] = system: Staphylococcus epidermidis; assay: Antibiofilm activity against methicillin-resistant Staphylococcus epidermidis ATCC 35984 biofilms assessed as reduction of viable biofilm cells at MBEC measured by CBD assay; assay type: functional; summary of the method: as §1
# Staphylococcus aureus [5] = assay: Induction of iron starvation in methicillin-resistant Staphylococcus aureus BAA-1707 biofilms assessed as upregulation of sfaA gene expression at 1/10XMBEC incubated for 4 hrs by RT-qPCR analysis; assay type: functional
# Summary of the method: (§2)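 MRSA BAA-1707 grown in TSB with 0.5% glucose to OD600 ~0.8–1.0, then biofilms formed 20 h at 37 °C statically in gelatin-coated 24-well plates. Biofilms treated 4 h at 37 °C with compound (1 μM or 1/10 MBEC) or DMSO vehicle. RNA extracted; only RIN ≥7 samples used. One-step SYBR RT-qPCR; ΔCT normalised to ptaA. Three independent experiments.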
# Staphylococcus aureus [6] = assay: Induction of iron starvation in methicillin-resistant Staphylococcus aureus BAA-1707 biofilms assessed as upregulation of sbnC gene expression at 1 uM incubated for 4 hrs by RT-qPCR analysis; assay type: functional; summary of the method: as §2
# Staphylococcus aureus [7] = assay: Induction of iron starvation in methicillin-resistant Staphylococcus aureus BAA-1707 biofilms assessed as upregulation of sbnC gene expression at 1/10XMBEC incubated for 4 hrs by RT-qPCR analysis; assay type: functional; summary of the method: as §2
# Staphylococcus aureus [8] = assay: Induction of iron starvation in methicillin-resistant Staphylococcus aureus BAA-1707 biofilms assessed as upregulation of isdB gene expression at 1/10XMBEC incubated for 4 hrs by RT-qPCR analysis; assay type: functional; summary of the method: as §2
# Staphylococcus aureus [9] = assay: Induction of iron starvation in methicillin-resistant Staphylococcus aureus BAA-1707 biofilms assessed as upregulation of MW0695 gene expression at 1 uM incubated for 4 hrs by RT-qPCR analysis; assay type: functional; summary of the method: as §2
# Staphylococcus aureus [10] = assay: Induction of iron starvation in methicillin-resistant Staphylococcus aureus BAA-1707 biofilms assessed as upregulation of MW0695 gene expression at 1/10XMBEC incubated for 4 hrs by RT-qPCR analysis; assay type: functional; summary of the method: as §2
# Staphylococcus aureus [11] = assay: Antibacterial activity against Staphylococcus aureus UAMS-1 infected in BALB/c mouse dorsal wound infection model assessed as reduction in bacterial load in wound administered topically twice a day for 3 days; assay type: functional; conditions: time 3 day
# Summary of the method: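 Female BALB/c mice, 4–6 weeks old, anesthetized with ketamine/xylazine i.p. 4.5 mm dermal punch wound inoculated with 1×10⁷ CFU in 10 μL. 50 μL PEG 400/3350 ointment or vehicle given 45 min post-inoculation, then every 12 h for 3 days. Tissue excised with 7 mm punch, homogenized, plated on ChromoAgar; CFU per lesion.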
# Enterococcus faecalis = assay: Antibacterial activity against Enterococcus faecalis OG1RF ATCC 47077 infected in C57BL/6J mouse dorsal wound infection model assessed as reduction in bacterial load in wound administered topically once a day for 3 days; assay type: functional; conditions: time 3 day
# Summary of the method: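 Female C57BL/6J mice, 7 weeks old. 3 mm dorsal punch wound infected with 20 μL of 6×10¹⁰ CFU/mL and covered with Tegaderm. From 24 h post-infection, PEG 400/PEG 3350 ointment or PEG vehicle applied topically once daily. Day 3 wounds excised, homogenized in PBS and plated on TSA with rifampicin and fusidic acid for CFU.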
# Staphylococcus aureus [12] = assay: Antibacterial activity against methicillin-resistant Staphylococcus aureus clinical isolate 1 assessed as bacterial growth inhibition; assay type: functional
# Staphylococcus aureus [13] = assay: Antibacterial activity against methicillin-resistant Staphylococcus aureus 147 assessed as bacterial growth inhibition; assay type: functional
# Staphylococcus aureus [14] = assay: Antibacterial activity against methicillin-resistant Staphylococcus aureus 138 assessed as bacterial growth inhibition; assay type: functional
# Staphylococcus aureus [15] = assay: Antibacterial activity against methicillin-resistant Staphylococcus aureus 156 assessed as bacterial growth inhibition; assay type: functional
# [16] = system: Staphylococcus epidermidis; assay: Antibiofilm activity against methicillin-resistant Staphylococcus epidermidis ATCC 35984 biofilms assessed as biofilm killing at 3.13 uM measured by CBD assay; assay type: functional
# [17] = system: Staphylococcus epidermidis; assay: Antibiofilm activity against methicillin-resistant Staphylococcus epidermidis ATCC 35984 biofilms assessed as reduction of viable biofilm cells at 3.13 uM measured by CBD assay; assay type: functional
structure (smiles),measurement,setting,value
Cc1cccc2nc3c(O)c(Br)c(Cl)c(Br)c3nc12,MIC,Staphylococcus aureus [1],0.05 µM
same,MIC,Enterococcus faecium,0.1 µM
same,MIC,Streptococcus pneumoniae,0.5 µM
same,IC50,HeLa,> 100 µM
same,IC50,J774,> 200 µM
same,IC50,HEK293,18.3 µM
same,Activity,Staphylococcus aureus [3],2.55 log10CFU
same,Activity,[4],3.65 log10CFU
same,Activity,Staphylococcus aureus [5],Active
same,Activity,Staphylococcus aureus [6],Active
same,Activity,Staphylococcus aureus [7],Active
same,Activity,Staphylococcus aureus [8],Active
same,Activity,Staphylococcus aureus [9],Active
same,Activity,Staphylococcus aureus [10],Active
same,Activity,Staphylococcus aureus [11],0.82 log10CFU
same,Activity,Enterococcus faecalis,1.73 log10CFU
same,MIC,Staphylococcus aureus [12],0.06 µM
same,MIC,Staphylococcus aureus [13],0.06 µM
same,MIC,Staphylococcus aureus [14],0.06 µM
same,MIC,Staphylococcus aureus [15],0.06 µM
same,Activity,[16],99.999%
same,Activity,[17],5 log10CFU
